Test results taken from ChEMBL document CHEMBL1135836, “Cyclodextrin-derived host molecules as reversal agents for the neuromuscular blocker rocuronium bromide: synthesis and structure-activity relationships” (J Med Chem, 2002).

Tests used:
Format in all cases: functional
[1] = species on record: Mus musculus; assay: In vitro reversal activity versus ~90% block by rocuronium in isolated mouse hemidiaphragm, expressed as % of maximum reversal at 5.4 uM conc.
[2] = tested on: Cavia porcellus; assay: In vivo reversal activity versus ~90% block by rocuronium in guinea pig
Summary of the method: (§1)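 Male Dunkin-Hartley guinea pigs (600-900 g), anaesthetized ip with pentobarbitone 10 mg/kg plus urethane 1000 mg/kg, tracheotomized and ventilated. Continuous iv rocuronium infusion (~10 nmol kg-1 min-1) was raised to a steady 85-90% block. Increasing iv doses of agent were given cumulatively. ED50 = 50% recovery versus preblock twitch, by regression. Mean ± SEM of at least two experiments, or one.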

[3] = tested on: Cavia porcellus; assay: In vivo reversal activity versus ~90% block by rocuronium in guinea pig, expressed as % of maximum reversal at 0.5 umol/kg conc.; summary of the method: as §1
[4] = species on record: Mus musculus; assay: In vitro reversal activity versus ~90% block by rocuronium in isolated mouse hemidiaphragm, expressed as effective conc.
[5] = tested on: Cavia porcellus; assay: In vivo reversal activity versus ~90% block by rocuronium in guinea pig, expressed as % of maximum reversal at 16 umol/kg conc.
Summary of the method: (§2)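 Male Dunkin-Hartley guinea pigs (600-900 g) anaesthetized ip with pentobarbitone 10 mg/kg plus urethane 1000 mg/kg, tracheotomized and artificially ventilated. Continuous iv rocuronium bromide infusion (~10 nmol kg-1 min-1) raised until steady-state twitch block of 85-90%. Increasing single iv doses of reversal agent given by a separate catheter. Max reversal is peak twitch recovery versus preblock height at highest dose tested; means ± SEM, n ≥ 2 or single experiment.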

[6] = species on record: Mus musculus; assay: In vitro reversal activity versus ~90% block by rocuronium in isolated mouse hemidiaphragm, expressed as % of maximum reversal at 18 uM conc.
[7] = tested on: Cavia porcellus; assay: In vivo reversal activity versus ~90% block by rocuronium in guinea pig, expressed as % of maximum reversal at 0.3 umol/kg conc.; summary of the method: as §1
[8] = species on record: Mus musculus; assay: In vitro reversal activity versus ~90% block by rocuronium in isolated mouse hemidiaphragm, expressed as % of maximum reversal at 3.6 uM conc.
[9] = tested on: Cavia porcellus; assay: In vivo reversal activity versus ~90% block by rocuronium in guinea pig, expressed as % of maximum reversal at 15 umol/kg conc.; summary of the method: as §2

SMILES | Max reversal [1] [%] | ED50 [2] [µmol/kg] | Max reversal [3] [%] | EC50 [4] [µM] | Max reversal [5] [%] | Max reversal [6] [%] | Max reversal [7] [%] | Max reversal [8] [%] | Max reversal [9] [%]
O=C([O-])c1ccccc1C(=O)NCCSCC1O[C@@H]2O[C@@H]3C(CSCCNC(=O)c4ccccc4C(=O)[O-])O[C@H](O[C@@H]4C(CSCCNC(=O)c5ccccc5C(=O)[O-])O[C@H](O[C@@H]5C(CSCCNC(=O)c6ccccc6C(=O)[O-])O[C@H](O[C@@H]6C(CSCCNC(=O)c7ccccc7C(=O)[O-])O[C@H](O[C@@H]7C(CSCCNC(=O)c8ccccc8C(=O)[O-])O[C@H](O[C@@H]8C(CSCCNC(=O)c9ccccc9C(=O)[O-])O[C@H](O[C@@H]9C(CSCCNC(=O)c%10ccccc%10C(=O)[O-])O[C@H](O[C@H]1C(O)C2O)C(O)C9O)C(O)C8O)C(O)C7O)C(O)C6O)C(O)C5O)C(O)C4O)C(O)C3O.[Na+].[Na+].[Na+].[Na+].[Na+].[Na+].[Na+].[Na+] (stereo partly specified) | 88.3 | 0.09 | 94.5 | 0.1 | – | – | – | – | –
O=C([O-])CCCSCC1O[C@@H]2O[C@@H]3C(CSCCCC(=O)[O-])O[C@H](O[C@@H]4C(CSCCCC(=O)[O-])O[C@H](O[C@@H]5C(CSCCCC(=O)[O-])O[C@H](O[C@@H]6C(CSCCCC(=O)[O-])O[C@H](O[C@@H]7C(CSCCCC(=O)[O-])O[C@H](O[C@H]1C(O)C2O)C(O)C7O)C(O)C6O)C(O)C5O)C(O)C4O)C(O)C3O.[Na+].[Na+].[Na+].[Na+].[Na+].[Na+] (stereo partly specified) | – | > 16 | – | > 18 | 3.4 | 5.3 | – | – | –
O=C([O-])CCCCSCC1O[C@@H]2O[C@@H]3C(CSCCCCC(=O)[O-])O[C@H](O[C@@H]4C(CSCCCCC(=O)[O-])O[C@H](O[C@@H]5C(CSCCCCC(=O)[O-])O[C@H](O[C@@H]6C(CSCCCCC(=O)[O-])O[C@H](O[C@@H]7C(CSCCCCC(=O)[O-])O[C@H](O[C@@H]8C(CSCCCCC(=O)[O-])O[C@H](O[C@@H]9C(CSCCCCC(=O)[O-])O[C@H](O[C@H]1C(O)C2O)C(O)C9O)C(O)C8O)C(O)C7O)C(O)C6O)C(O)C5O)C(O)C4O)C(O)C3O.[Na+].[Na+].[Na+].[Na+].[Na+].[Na+].[Na+].[Na+] (stereo partly specified) | 98.9 | 0.07 | – | 1.8 | – | – | 99 | – | –
O=C([O-])CCCSCC1O[C@@H]2O[C@@H]3C(CO)O[C@H](O[C@@H]4C(CO)O[C@H](O[C@@H]5C(CO)O[C@H](O[C@@H]6C(CO)O[C@H](O[C@@H]7C(CO)O[C@H](O[C@@H]8C(CO)O[C@H](O[C@@H]9C(CO)O[C@H](O[C@H]1C(O)C2O)C(O)C9O)C(O)C8O)C(O)C7O)C(O)C6O)C(O)C5O)C(O)C4O)C(O)C3O.[Na+] (stereo partly specified) | – | – | – | > 18 | – | 14.4 | – | – | –
O=C([O-])Cc1cccc(SCC2O[C@@H]3O[C@@H]4C(CO)O[C@H](O[C@@H]5C(CO)O[C@H](O[C@@H]6C(CO)O[C@H](O[C@@H]7C(CO)O[C@H](O[C@@H]8C(CO)O[C@H](O[C@@H]9C(CO)O[C@H](O[C@@H]%10C(CO)O[C@H](O[C@H]2C(O)C3O)C(O)C%10O)C(O)C9O)C(O)C8O)C(O)C7O)C(O)C6O)C(O)C5O)C(O)C4O)c1.[Na+] (stereo partly specified) | – | 1.67 | – | > 18 | 92.8 | 30.4 | – | – | –
O=C([O-])CCCSCC1O[C@@H]2O[C@@H]3C(CSCCCC(=O)[O-])O[C@H](O[C@@H]4C(CSCCCC(=O)[O-])O[C@H](O[C@@H]5C(CSCCCC(=O)[O-])O[C@H](O[C@@H]6C(CSCCCC(=O)[O-])O[C@H](O[C@@H]7C(CSCCCC(=O)[O-])O[C@H](O[C@@H]8C(CSCCCC(=O)[O-])O[C@H](O[C@@H]9C(CSCCCC(=O)[O-])O[C@H](O[C@H]1C(O)C2O)C(O)C9O)C(O)C8O)C(O)C7O)C(O)C6O)C(O)C5O)C(O)C4O)C(O)C3O.[Na+].[Na+].[Na+].[Na+].[Na+].[Na+].[Na+].[Na+] (stereo partly specified) | – | 0.06 | – | 1.4 | – | – | 93.4 | 98.5 | –
O=C([O-])CSCC1O[C@@H]2O[C@@H]3C(CSCC(=O)[O-])O[C@H](O[C@@H]4C(CSCC(=O)[O-])O[C@H](O[C@@H]5C(CSCC(=O)[O-])O[C@H](O[C@@H]6C(CSCC(=O)[O-])O[C@H](O[C@@H]7C(CSCC(=O)[O-])O[C@H](O[C@@H]8C(CSCC(=O)[O-])O[C@H](O[C@@H]9C(CSCC(=O)[O-])O[C@H](O[C@H]1C(O)C2O)C(O)C9O)C(O)C8O)C(O)C7O)C(O)C6O)C(O)C5O)C(O)C4O)C(O)C3O.[Na+].[Na+].[Na+].[Na+].[Na+].[Na+].[Na+].[Na+] (stereo partly specified) | – | 0.1 | 103.3 | 1.2 | – | – | – | 93.8 | –
O=C([O-])CSCC1O[C@@H]2O[C@@H]3C(CO)O[C@H](O[C@@H]4C(CO)O[C@H](O[C@@H]5C(CO)O[C@H](O[C@@H]6C(CO)O[C@H](O[C@@H]7C(CO)O[C@H](O[C@@H]8C(CO)O[C@H](O[C@@H]9C(CO)O[C@H](O[C@H]1C(O)C2O)C(O)C9O)C(O)C8O)C(O)C7O)C(O)C6O)C(O)C5O)C(O)C4O)C(O)C3O.[Na+] (stereo partly specified) | – | 5.79 | – | 60.8 | 96.5 | 28.9 | – | – | –
O=C([O-])CCc1cccc(SCC2O[C@@H]3O[C@@H]4C(CSc5cccc(CCC(=O)[O-])c5)O[C@H](O[C@@H]5C(CSc6cccc(CCC(=O)[O-])c6)O[C@H](O[C@@H]6C(CSc7cccc(CCC(=O)[O-])c7)O[C@H](O[C@@H]7C(CSc8cccc(CCC(=O)[O-])c8)O[C@H](O[C@@H]8C(CSc9cccc(CCC(=O)[O-])c9)O[C@H](O[C@@H]9C(CSc%10cccc(CCC(=O)[O-])c%10)O[C@H](O[C@@H]%10C(CSc%11cccc(CCC(=O)[O-])c%11)O[C@H](O[C@H]2C(O)C3O)C(O)C%10O)C(O)C9O)C(O)C8O)C(O)C7O)C(O)C6O)C(O)C5O)C(O)C4O)c1.[Na+].[Na+].[Na+].[Na+].[Na+].[Na+].[Na+].[Na+] (stereo partly specified) | – | 22.8 | – | 14.8 | 35.3 | 65.2 | – | – | –
CC(C)(CSCC1O[C@@H]2O[C@@H]3C(CSCC(C)(C)C(=O)[O-])O[C@H](O[C@@H]4C(CSCC(C)(C)C(=O)[O-])O[C@H](O[C@@H]5C(CSCC(C)(C)C(=O)[O-])O[C@H](O[C@@H]6C(CSCC(C)(C)C(=O)[O-])O[C@H](O[C@@H]7C(CSCC(C)(C)C(=O)[O-])O[C@H](O[C@@H]8C(CSCC(C)(C)C(=O)[O-])O[C@H](O[C@@H]9C(CSCC(C)(C)C(=O)[O-])O[C@H](O[C@H]1C(O)C2O)C(O)C9O)C(O)C8O)C(O)C7O)C(O)C6O)C(O)C5O)C(O)C4O)C(O)C3O)C(=O)[O-].[Na+].[Na+].[Na+].[Na+].[Na+].[Na+].[Na+].[Na+] (stereo partly specified) | – | 1.32 | – | 20.3 | – | 47.6 | – | – | 98.8
O=C([O-])c1cccc(SCC2O[C@@H]3O[C@@H]4C(CO)O[C@H](O[C@@H]5C(CO)O[C@H](O[C@@H]6C(CO)O[C@H](O[C@@H]7C(CO)O[C@H](O[C@@H]8C(CO)O[C@H](O[C@@H]9C(CO)O[C@H](O[C@@H]%10C(CO)O[C@H](O[C@H]2C(O)C3O)C(O)C%10O)C(O)C9O)C(O)C8O)C(O)C7O)C(O)C6O)C(O)C5O)C(O)C4O)c1.[Na+] (stereo partly specified) | – | 2.41 | – | > 18 | 102.7 | 36.1 | – | – | –
O=S(=O)([O-])CCSCC1O[C@@H]2O[C@@H]3C(CSCCS(=O)(=O)[O-])O[C@H](O[C@@H]4C(CSCCS(=O)(=O)[O-])O[C@H](O[C@@H]5C(CSCCS(=O)(=O)[O-])O[C@H](O[C@@H]6C(CSCCS(=O)(=O)[O-])O[C@H](O[C@@H]7C(CSCCS(=O)(=O)[O-])O[C@H](O[C@@H]8C(CSCCS(=O)(=O)[O-])O[C@H](O[C@@H]9C(CSCCS(=O)(=O)[O-])O[C@H](O[C@H]1C(O)C2O)C(O)C9O)C(O)C8O)C(O)C7O)C(O)C6O)C(O)C5O)C(O)C4O)C(O)C3O.[Na+].[Na+].[Na+].[Na+].[Na+].[Na+].[Na+].[Na+] (stereo partly specified) | – | 0.05 | 92.8 | 3.6 | – | – | – | 95.6 | –
